Assay results reported in ChEMBL document CHEMBL1649151, “Urinary bactericidal activity of Doripenem versus that of levofloxacin in patients with complicated urinary tract infections or pyelonephritis” (Antimicrob Agents Chemother, 2009).
In brackets after ≈: the same amount, converted by molar mass.

Assays:
[1] = system: Escherichia coli; test: Antimicrobial activity against Escherichia coli 1949821 B-M isolated from patient with pyelonephritis assessed as >3-log reduction in urinary bacterial titer after 24 hrs; type: functional, Urine
Outline: (§1)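 Urine was collected on day 3 of i.v. therapy (steady state) over 4-h intervals from infusion start (0–4 to 20–24 h), stored at –80°C and sterile filtered. It was serially diluted twofold (1:0 up to 1:131,072) in the patient's own pre-dose drug-free urine. Microdilution used a final inoculum of 1.0 x 10^6 to 9.5 x 10^6 CFU/ml, incubated 18 h at 37°C in air. 10 µl was subcultured onto 5% blood Columbia agar for 24 h at 37°C. The bactericidal endpoint was >99.9% (>3-log) kill, reported as a reciprocal titer.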

[2] = system: Enterococcus faecalis; test: Antimicrobial activity against Enterococcus faecalis 1780065 B-B isolated from patient with pyelonephritis assessed as >3-log reduction in urinary bacterial titer after 24 hrs; type: functional, Urine
Outline: (§2)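 Urine was collected before dosing and on day 3 of i.v. therapy (steady state), in 4-h intervals from infusion start (0–4 to 20–24 h), stored at −80°C and sterile filtered. It was serially diluted twofold (1:0 to 1:131,072) in the patient's drug-free pre-dose urine. Microdilution used an inoculum of 1.0 x 10^6–9.5 x 10^6 CFU/ml, incubated 18 h at 37°C, then subcultured 24 h on blood agar. The endpoint was >99.9% kill, reported as reciprocal titer.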

[3] = system: Pseudomonas aeruginosa; test: Antimicrobial activity against Pseudomonas aeruginosa 1134642 isolated from patient with pyelonephritis assessed as >3-log reduction in urinary bacterial titer after 24 hrs; type: functional, Urine
Outline: (§3)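 Patient urine was collected on day 3 of i.v. therapy (steady state) over 4-h intervals after infusion start, stored at –80°C, and sterile filtered. It was twofold serially diluted (1:0 to 1:131,072) in the patient's own pre-dose drug-free urine, inoculated to 1.0 x 10^6–9.5 x 10^6 CFU/ml, and incubated for 18 h at 37°C. Subcultures were grown on blood agar for 24 h. The UBT is the reciprocal of the highest dilution giving >99.9% kill.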

[4] = system: Escherichia coli; test: Antimicrobial activity against Escherichia coli 1135121 isolated from patient with pyelonephritis assessed as >3-log reduction in urinary bacterial titer after 24 hrs; type: functional, Urine; outline: as §2
[5] = system: Enterococcus faecalis; test: Antimicrobial activity against Enterococcus faecalis 1780065 B-B isolated from patient with pyelonephritis assessed as >3-log reduction in urinary bacterial titer after 20 hrs; type: functional, Urine; outline: as §2
[6] = system: Escherichia coli; test: Antimicrobial activity against Escherichia coli 1949820 B-N isolated from patient with pyelonephritis assessed as >3-log reduction in urinary bacterial titer after 20 hrs; type: functional, Urine; outline: as §1
[7] = system: Escherichia coli; test: Antimicrobial activity against Escherichia coli 1135121 isolated from patient with pyelonephritis assessed as >3-log reduction in urinary bacterial titer after 20 hrs; type: functional, Urine; outline: as §2
[8] = system: Pseudomonas aeruginosa; test: Antimicrobial activity against Pseudomonas aeruginosa […] assessed as >3-log reduction in urinary bacterial titer after 20 hrs; type: functional, Urine; outline: as §3
[9] = system: Escherichia coli; test: Antimicrobial activity against Escherichia coli 1949821 B-M isolated from patient with pyelonephritis assessed as >3-log reduction in urinary bacterial titer after 16 hrs; type: functional, Urine; outline: as §1
[10] = system: Escherichia coli; test: Antimicrobial activity against Escherichia coli 1949820 B-N isolated from patient with pyelonephritis assessed as >3-log reduction in urinary bacterial titer after 16 hrs; type: functional, Urine; outline: as §1
[11] = system: Pseudomonas aeruginosa; test: Antimicrobial activity against Pseudomonas aeruginosa 1134642 isolated from patient with pyelonephritis assessed as >3-log reduction in urinary bacterial titer after 16 hrs; type: functional, Urine; outline: as §3
[12] = system: Proteus mirabilis; test: Antimicrobial activity against Proteus mirabilis 1134841 isolated from patient with pyelonephritis assessed as >3-log reduction in urinary bacterial titer after 16 hrs; type: functional, Urine; outline: as §3
[13] = system: Escherichia coli; test: Antimicrobial activity against Escherichia coli 1949821 B-M isolated from patient with pyelonephritis assessed as >3-log reduction in urinary bacterial titer after 12 hrs; type: functional, Urine; outline: as §1
[14] = system: Staphylococcus aureus; test: Antimicrobial activity against Staphylococcus aureus 1134684 isolated from patient with pyelonephritis assessed as >3-log reduction in urinary bacterial titer after 12 hrs; type: functional, Urine; outline: as §3
[15] = system: Proteus mirabilis; test: Antimicrobial activity against Proteus mirabilis 1134841 isolated from patient with pyelonephritis assessed as >3-log reduction in urinary bacterial titer after 12 hrs; type: functional, Urine; outline: as §3
[16] = system: Escherichia coli; test: Antimicrobial activity against Escherichia coli 1135121 isolated from patient with pyelonephritis assessed as >3-log reduction in urinary bacterial titer after 12 hrs; type: functional, Urine; outline: as §2
[17] = system: Pseudomonas aeruginosa; test: Antimicrobial activity against Pseudomonas aeruginosa […] assessed as >3-log reduction in urinary bacterial titer after 12 hrs; type: functional, Urine; outline: as §3
[18] = system: Proteus mirabilis; test: Antimicrobial activity against Proteus mirabilis 1134841 isolated from patient with pyelonephritis assessed as >3-log reduction in urinary bacterial titer after 8 hrs; type: functional, Urine; outline: as §3
[19] = system: Escherichia coli; test: Antimicrobial activity against Escherichia coli 1135121 isolated from patient with pyelonephritis assessed as >3-log reduction in urinary bacterial titer after 8 hrs; type: functional, Urine; outline: as §2
[20] = system: Enterococcus faecalis; test: Antimicrobial activity against Enterococcus faecalis 1780065 B-B isolated from patient with pyelonephritis assessed as >3-log reduction in urinary bacterial titer after 4 hrs; type: functional, Urine; outline: as §2
[21] = system: Escherichia coli; test: Antimicrobial activity against Escherichia coli 1780064 A-X isolated from patient with pyelonephritis assessed as >3-log reduction in urinary bacterial titer after 20 hrs; type: functional, Urine; outline: as §1
[22] = system: Staphylococcus aureus; test: Antimicrobial activity against Staphylococcus aureus 1889640 A-Z isolated from patient with pyelonephritis assessed as >3-log reduction in urinary bacterial titer after 12 hrs; type: functional, Urine
[23] = system: Staphylococcus epidermidis; test: Antimicrobial activity against Staphylococcus epidermidis 1949822 B-J isolated from patient with pyelonephritis by Etest; type: functional
[24] = system: Escherichia coli; test: Antimicrobial activity against Escherichia coli 2062717 B-P isolated from patient with pyelonephritis by Etest; type: functional
[25] = system: Escherichia coli; test: Antimicrobial activity against Escherichia coli 1949821 B-M isolated from patient with pyelonephritis by Etest; type: functional
[26] = system: Pseudomonas aeruginosa; test: Antimicrobial activity against Pseudomonas aeruginosa ATCC 27853 isolated from patient with pyelonephritis by Etest; type: functional
[27] = system: Escherichia coli; test: Antimicrobial activity against Escherichia coli 1655646 A-Y isolated from patient with pyelonephritis assessed as >3-log reduction in urinary bacterial titer after 8 hrs; type: functional, Urine; outline: as §2
[28] = system: Enterococcus faecalis; test: Antimicrobial activity against Enterococcus faecalis 2215767-10 B-S isolated from patient with pyelonephritis assessed as >3-log reduction in urinary bacterial titer after 8 hrs; type: functional, Urine; outline: as §2
[29] = system: Escherichia coli; test: Antimicrobial activity against Escherichia coli 1821386 B-D isolated from patient with pyelonephritis assessed as >3-log reduction in urinary bacterial titer after 4 hrs; type: functional, Urine; outline: as §1
[30] = Drug excretion in pyelonephritis patient urine at 500 mg/kg, iv administered every 8 hrs; type: ADME, organism-based; design: dose 500 mg/kg, route intravenous; settings: human, read-out: Activity
[31] = system: Staphylococcus aureus; test: Antimicrobial activity against Staphylococcus aureus 1889640 A-Z isolated from patient with pyelonephritis assessed as >3-log reduction in urinary bacterial titer after 24 hrs; type: functional, Urine
[32] = system: Pseudomonas aeruginosa; test: Antimicrobial activity against Pseudomonas aeruginosa 2062713 B-Q isolated from patient with pyelonephritis by Etest; type: functional
[33] = system: Escherichia coli; test: Antimicrobial activity against Escherichia coli 2297257 B-W isolated from patient with pyelonephritis assessed as >3-log reduction in urinary bacterial titer after 12 hrs; type: functional, Urine
[34] = system: Staphylococcus haemolyticus; test: Antimicrobial activity against Staphylococcus haemolyticus 1949819 B-M isolated from patient with pyelonephritis assessed as >3-log reduction in urinary bacterial titer after 8 hrs; type: functional, Urine
[35] = system: Escherichia coli; test: Antimicrobial activity against Escherichia coli 2062717 B-P isolated from patient with pyelonephritis assessed as >3-log reduction in urinary bacterial titer after 4 hrs; type: functional, Urine

Structure (SMILES) | Time [1] [h] | Time [2] [h] | urinary bactericidal titer [3] [reciprocal titer] | urinary bactericidal titer [4] [reciprocal titer] | urinary bactericidal titer [5] [reciprocal titer] | urinary bactericidal titer [7] [titer] | urinary bactericidal titer [8] [reciprocal titer] | Time [9] [h] | Time [10] [h] | urinary bactericidal titer [11] [reciprocal titer] | urinary bactericidal titer [12] [reciprocal titer] | urinary bactericidal titer [13] [titer] | urinary bactericidal titer [14] [reciprocal titer] | urinary bactericidal titer [15] [reciprocal titer] | urinary bactericidal titer [16] [titer] | urinary bactericidal titer [17] [reciprocal titer] | urinary bactericidal titer [18] [reciprocal titer] | urinary bactericidal titer [19] [titer] | urinary bactericidal titer [20] [reciprocal titer] | MIC [23] [µg/mL] | other results
C[C@H]1COc2c(N3CCN(C)CC3)c(F)cc3c(=O)c(C(=O)O)cn1c23.C[C@H]1COc2c(N3CCN(C)CC3)c(F)cc3c(=O)c(C(=O)O)cn1c23.O [LEVOFLOXACIN] | 40 | 6 | 0 | 2 | 8 | 3 | 6 | 48 | 0.5 | 1 | 0 | 64 | 4 | 0 | 3 | 8 | 0 | 8 | 32 | 8 | Time [6]: 1 h; urinary bactericidal titer [21]: 256 reciprocal titer; urinary bactericidal titer [22]: 128 reciprocal titer; MIC [24]: 8 µg/mL; MIC [25]: 0.125 µg/mL; MIC [26]: 0.25 µg/mL; urinary bactericidal titer [27]: 2048 reciprocal titer; urinary bactericidal titer [28]: 0 reciprocal titer; urinary bactericidal titer [29]: 2048 reciprocal titer; dose excreted at 8 h [30]: 80%; urinary bactericidal titer [31]: 64 reciprocal titer
C[C@@H](O)[C@H]1C(=O)N2C(C(=O)O)=C(S[C@@H]3CN[C@H](CNS(N)(=O)=O)C3)[C@H](C)[C@H]12 [DORIPENEM] | 5120 | 32 | 1280 | 4096 | 256 | 32800 | 4096 | 8192 | 8192 | 2048 | 1540 | 32800 | 12 | 6140 | 65500 | 3070 | 1024 | 24600 | 128 | > 32 | urinary bactericidal titer [6]: 32800; MIC [32]: 0.5 µg/mL (≈ 1.19 µM); MIC [24]: ≤ 0.015 µg/mL; MIC [25]: ≤ 0.015 µg/mL; MIC [26]: 0.12 µg/mL (≈ 0.285 µM); urinary bactericidal titer [33]: 16400 reciprocal titer; urinary bactericidal titer [34]: 128 reciprocal titer; urinary bactericidal titer [35]: 32800 reciprocal titer; dose excreted at 8 h [30]: 80%
